Screening results: PubChem, several laboratories
Neddyl block – blocks human cullin neddylation; AID 651699; inhibition, % at 25 µM; 360,000 tested, 0.58% active; P61081+Q13564; TR-FRET cullin neddylation, biochemical; in the data active means inhibition above about 36%
UBC13 polyUb – human UBC13 polyubiquitination inhibition | P61088 | UBC13 polyubiquitin chain formation, TR-FRET | inhibition, % at 20 µM | 330,000 tested, 0.47% active | AID 485273; in the data active means inhibition above about 45%, passing the limit was not always enough
SR-BI uptake up – activators of SR-BI mediated HDL lipid uptake. CHO ldlA[mSR-BI] cells, DiI-HDL uptake fluorescence, 3 h; 100 = double the neutral-control signal. activation, % at 12.5 µM. 320,000 tested, 0.096% active;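 active means mean replicate activation of at least 60% and every replicate at or above 60%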
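Material: SR-BI-overexpressing, LDLR-lacking CHO cells; schedule: compound exposure 3 h, 37 °C; reagent: DiI-labelled HDL at 10 µg/mL final; technique: bottom-read fluorescence, 550/595 nm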
SR-BI DiI inh – blocks mouse SR-BI lipid uptake from DiI-HDL; ldlA[mSR-BI] CHO cells, DiI-HDL uptake fluorescence, 3 h; inhibition, % at 12.5 µM; 320,000 tested, 0.96% active;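 active means mean replicate inhibition of at least 70% and a set share of replicates each scoring 70 or more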
Target sequence (Q61009 whole entry, looked up): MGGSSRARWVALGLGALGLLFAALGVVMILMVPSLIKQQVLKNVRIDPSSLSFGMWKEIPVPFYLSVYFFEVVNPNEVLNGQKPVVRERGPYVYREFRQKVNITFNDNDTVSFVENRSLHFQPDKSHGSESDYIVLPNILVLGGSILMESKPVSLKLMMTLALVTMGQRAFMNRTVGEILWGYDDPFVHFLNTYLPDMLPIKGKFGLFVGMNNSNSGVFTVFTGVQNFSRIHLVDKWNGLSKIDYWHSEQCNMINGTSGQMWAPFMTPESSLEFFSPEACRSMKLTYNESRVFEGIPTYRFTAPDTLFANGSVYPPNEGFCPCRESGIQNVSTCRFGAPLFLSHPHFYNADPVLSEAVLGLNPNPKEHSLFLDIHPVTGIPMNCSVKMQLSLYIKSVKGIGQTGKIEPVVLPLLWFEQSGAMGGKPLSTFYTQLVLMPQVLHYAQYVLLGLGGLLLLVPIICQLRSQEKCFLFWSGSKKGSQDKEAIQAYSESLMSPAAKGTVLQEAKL
Neddyl inh conf – cullin neddylation inhibition, confirmation; calls only at 25 µM; TR-FRET cullin neddylation biochemical assay; 1,800 tested, 13% active; shares compounds with Neddyl block; in the data active means inhibition above about 40%;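 further: neddylation substrate is the cullin 1 ring ligase complex with SKP2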
Hits are given with their value; – = inactive; · = no result given; + = active, no number. Compounds with a hit are over-represented: about 1.9% of the library has one in this group of screens.

SMILES	Neddyl block	UBC13 polyUb	SR-BI uptake up	SR-BI DiI inh	Neddyl inh conf
O=C(O)CN(c1ccccn1)S(=O)(=O)c1ccccc1	42	–	–	–	–
CC(C)C(=O)Nc1ccc2nn(-c3ccc(F)cc3)nc2c1	·	–	–	–	·
O=C(CCSCCC(=O)NN=Cc1ccc(F)cc1)NN=Cc1ccc(F)cc1	–	·	–	81.8	·
C/C(=N\NC(=O)c1cc(Br)ccc1O)c1cccc(NC(=O)c2ccccc2F)c1	53.7	–	–	–	–
C=CC[C@]12CCc3ccccc3C1N(c1ccc(C(=O)OCC)cc1)C2=O (stereo not given in full)	–	–	–	–	·
Cc1ccc(O)c(/C=N/NC(=O)CN2CCCC2)c1	46.2	–	–	–	–
CCCCn1nc(C(=O)Nc2ccc(-n3cnnn3)cc2)c2ccccc2c1=O	45.0	–	–	–	–
CC(=O)c1cccc(Nc2cc(C)nc3ccccc23)c1	–	–	–	–	·
C/C(CC(=O)Nc1ccc(Cl)c(C(F)(F)F)c1)=N\NC(N)=S	–	–	–	80.1	·
CC(C)OC(=O)/C(=C/c1ccc2c(c1)c1ccccc1n2C)NC(=O)c1ccccc1	46.3	–	–	–	–
Cc1cccc(NC(=O)C2CCN(S(=O)(=O)c3c(C)c(C)cc(C)c3C)CC2)n1	–	–	–	72.8	·
N#Cc1c(NC(=O)CSC2=NCCS2)sc2c1CCCC2	–	–	–	81.9	·
O=C(CSc1ccc(Cl)cc1)OCC(=O)N1CCN(c2ccccc2)CC1	–	–	–	–	·
c1ccc(-c2nnc(-c3ccccc3)c(-c3c[nH]c4ccccc34)n2)cc1	–	–	–	76	·
CCc1noc(C)c1C(=O)N1CCCC(N2CCN(c3cccc(Cl)c3)CC2)C1 (stereo not given)	–	–	–	–	·
CC1Cn2c(nnc2-c2cc3ccccc3cc2O)S1 (stereo not given)	44	–	–	–	–
O=C/C=C/c1c(-c2ccccc2)cc2oc3ccccc3cc1-2	–	–	–	99.5	·
CC(=O)Nc1ccc(NC(=O)c2cc(-c3ccc(C)cc3O)n[nH]2)cc1	77.7	–	–	–	+
CC1(Oc2cccc(C#N)c2)CCN(Cc2csc3ccccc23)C1 (stereo not given)	–	·	·	·	·
O=C(COC(=O)CCSc1ccc(Cl)cc1)NCc1ccco1	–	–	·	·	·
CCOc1ccc(CCNC(=O)Cn2nc(C)n3cccc3c2=O)cc1OCC	–	–	–	–	·
Cc1cccc(NS(=O)(=O)c2ccccc2)n1	41.5	–	–	–	–
COc1ccc(-c2cc(C(=O)N/N=C(\C)c3cccnc3)c3ccccc3n2)cc1	·	–	–	–	·
COc1ccc(/C=N\NC(=O)c2ccccc2Br)cc1COc1ccc(F)cc1	–	–	–	79.3	·
Cc1ccccc1P(=O)(c1ccccc1)c1ccccc1C	–	·	·	·	·
SMILES	Neddyl block	UBC13 polyUb	SR-BI uptake up	SR-BI DiI inh	Neddyl inh conf
CCCCn1c(O)c2n(c1=O)Cc1ccccc1N=C2c1ccc(C)cc1	–	·	·	·	·
COc1ccc2c(c1)CCc1sc(NC(=O)c3ccc(C)cc3)nc1-2	–	–	–	–	·
COc1c2ccccc2nc2ccccc12	·	–	–	–	·
Cc1ccc([N+](=O)[O-])cc1S(=O)(=O)Nc1ccc(C(=O)N2CCN(C(=O)c3ccco3)CC2)cc1	–	–	–	–	·
Cn1c(=O)c(-c2ccccc2)nc2ccccc21	57.6	–	–	–	+
COc1ccc2cc(/C(C)=N/NC(=O)C3CC3)ccc2c1	43	–	–	–	–
COc1ccc(NC(=O)c2cc(-c3ccccc3Cl)on2)cc1	–	–	–	–	·
COc1ccc(/C=N/NC(=O)c2cc3cc(OC)c(OC)cc3[nH]2)cc1	46	–	–	–	–
O=c1[nH]cnc2nc(-c3ccccc3)c(-c3ccccc3)nc12	63.4	–	–	–	·
O=C(CNC(=O)c1ccccc1Br)N/N=C/c1cc(Br)ccc1O	–	–	–	–	·
Cc1csc(C(=O)NN)c1N(C)C	–	–	–	–	·
CCN(CC(=O)Nc1ccc2c(c1)OCCO2)C(=O)C(C)Oc1ccc(F)cc1 (stereo not given)	–	·	–	–	·
COC(=O)c1ccccc1NC(=O)N1CCCC1	46	–	–	–	–
COc1cc(C(CC(=O)N2CCOCC2)c2c(OC)cc(OC)c3ccc(=O)oc23)cc(OC)c1OC (stereo not given)	–	–	–	–	·
O=C(NCc1cnc2ccccn12)C1CCC(=O)N(Cc2cccc(F)c2)C1 (stereo not given)	–	–	–	–	·
